Data: ChEMBL document CHEMBL1156127, “Synthesis, anticonvulsant activity and 3D-QSAR study of some prop-2-eneamido and 1-acetyl-pyrazolin derivatives of aminobenzothiazole” (Eur J Med Chem, 2010)

Key:
Mus musculus [1] = assay: Anticonvulsant activity in ip dosed albino mouse assessed as absence of hind limb tonic extension after 0.5 hrs by MES test; type: functional, Hindlimb; settings: for ED50: Mus musculus, albino, Hindlimb, ip, 0.5 h
Outline: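 Mice given compound ip at 20–1000 µmol/kg, suspended in 0.5% methyl cellulose/water. Seizure induced 0.5 h later by electroconvulsometer, 50 mA, 60 cycle alternating current, 0.25 s via ear clip electrodes. Protection is reduced duration or absence of hind limb tonic extension. ED50 from at least three doses giving 10–90% protection.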

Mus musculus [2] = species on record: Mus musculus; assay: Protection index, ratio of TD50 to ED50 by MES test for albino mouse; type: functional
Outline: (§1)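 Mice were trained on a 3.2 cm rod turning at 6 rpm, then dosed ip at 20–1000 µmol/kg and tested at 0.5 h. […] PI = TD50/ED50, with ED50 from the MES test.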

[3] = Neurotoxicity in ip dosed albino mouse during 1 min by rotarod test; type: toxicity, organism-based; settings: in vivo; outline: as §1
Mus musculus [4] = assay: Anticonvulsant activity in ip dosed albino mouse treated 0.5 hrs before PTZ challenge by scPTZ test; type: functional
Outline: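 Compound given ip (20–1000 µmol/kg in 0.5% methyl cellulose) 0.5 h before pentylenetetrazole, which was dissolved in 0.9% NaCl and injected subcutaneously in the posterior midline of mice. Onset and severity of convulsions were scored, and ED50 was derived.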

Mus musculus [5] = assay: Behavioral effect in albino mouse assessed as change in locomotor activity during 10 mins at 100 umol/kg, ip after 0.5 hrs; type: functional
Outline: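 Mouse activity counted by actophotometer for 10 min 24 h before dosing, then again 0.5 h after 100 µmol/kg ip. % change = 100 − [(post × 100)/pre]. N = 6, mean ± SEM, Student's t test at p < 0.05.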

Rattus norvegicus [6] = assay: CNS toxicity in albino rat assessed as duration of immobility at 100 umol/kg, ip after 0.5 hrs by Porsolt's swimpool test (Rvb= 104 +/- 1.8); settings: in vivo
Rattus norvegicus [7] = assay: CNS toxicity in albino rat assessed as duration of immobility at 100 umol/kg, ip after 0.5 hrs by Porsolt's swimpool test (Rvb= 92 +/- 1.2); settings: in vivo
Rattus norvegicus [8] = assay: CNS toxicity in albino rat assessed as duration of immobility at 100 umol/kg, ip after 0.5 hrs by Porsolt's swimpool test (Rvb= 82 +/- 2.9); settings: in vivo

Row | SMILES | pED50 (Mus musculus [1]) | ED50 (Mus musculus [1]) [µmol/kg] | PI (Mus musculus [2]) | TD50 at 1 min [3] [µmol/kg] | ED50 (Mus musculus [4]) [µmol/kg] | Activity (Mus musculus [5]) [%] | Activity (Rattus norvegicus [6]) [s] | Activity (Rattus norvegicus [7]) [s] | Activity (Rattus norvegicus [8]) [s]
1 | COc1ccc(/C=C/C(=O)Nc2nc3ccccc3s2)cc1 | 3.36 | 435 | 1.24 | 540 |  |  |  |  | 
2 | COc1ccc(/C=C/C(=O)Nc2nc3ccc(C)cc3s2)cc1O | 3.57 | 271 | 1.18 | 321 |  |  |  |  | 
3 | O=C(/C=C/c1ccc(O)cc1)Nc1nc2ccccc2s1 | 3.29 | 517 | 1.78 | 925 |  |  |  |  | 
4 | CC(=O)N1N=C(Nc2nc3ccc(Cl)cc3s2)CC1c1ccccc1 (configuration not stated) | 3.79 | 161 | 1.52 | 245 |  |  |  |  | 
5 | Cc1ccc2nc(NC(=O)/C=C/c3ccco3)sc2c1 | 3.3 | 505 | 1.19 | 603 |  |  |  |  | 
6 | O=C(/C=C/c1ccc(Cl)cc1)Nc1nc2ccc([N+](=O)[O-])cc2s1 | 3.59 | 259 | 3.03 | 787 |  |  |  |  | 
7 | CC(=O)N1N=C(Nc2nc3ccccc3s2)CC1c1ccc(O)cc1 (configuration not stated) | 3.6 | 249 | 2.06 | 513 |  |  |  |  | 
8 | COc1ccc(C2CC(Nc3nc4ccc(Cl)cc4s3)=NN2C(C)=O)cc1O (configuration not stated) | 3.89 | 127 | 2.16 | 276 | 132 |  |  |  | 
9 | COc1ccc(/C=C/C(=O)Nc2nc3ccc(Cl)cc3s2)cc1O | 3.51 | 320 | 1.46 | 470 |  |  |  |  | 
10 | CC(=O)N1N=C(Nc2nc3ccccc3s2)CC1c1ccc(Cl)cc1 (configuration not stated) | 3.68 | 209 | 1.73 | 364 |  |  |  |  | 
11 | O=C(/C=C/c1ccc(Cl)cc1)Nc1nc2ccc(Cl)cc2s1 | 3.69 | 204 | 2.82 | 576 |  |  |  |  | 
12 | COc1ccc(C2CC(Nc3nc4ccc([N+](=O)[O-])cc4s3)=NN2C(C)=O)cc1 (configuration not stated) | 3.84 | 145 | 1.69 | 246 | 149 |  |  |  | 
13 | CC(=O)N1N=C(Nc2nc3ccc([N+](=O)[O-])cc3s2)CC1c1ccc(O)cc1 (configuration not stated) | 3.79 | 162 | 1.29 | 210 |  |  |  |  | 
14 | CC(=O)N1N=C(Nc2nc3ccc(C)cc3s2)CC1c1ccco1 (configuration not stated) | 3.79 | 160 | 1.51 | 243 |  |  |  |  | 
15 | COc1ccc(C2CC(Nc3nc4ccc([N+](=O)[O-])cc4s3)=NN2C(C)=O)cc1O (configuration not stated) | 3.75 | 178 | 1.43 | 256 |  |  |  |  | 
16 | CC(=O)N1N=C(Nc2nc3ccc(C)cc3s2)CC1c1ccccc1 (configuration not stated) | 3.97 | 106 | 2.49 | 265 | 112 | 23.93 | 151 |  | 
17 | O=C(/C=C/c1ccco1)Nc1nc2ccc(Cl)cc2s1 | 3.26 | 544 | 1.2 | 658 |  |  |  |  | 
18 | O=C(/C=C/c1ccc(O)cc1)Nc1nc2ccc(Cl)cc2s1 | 3.49 | 322 | 1.28 | 413 |  |  |  |  | 
19 | Cc1ccc2nc(NC(=O)/C=C/c3ccccc3)sc2c1 | 3.42 | 380 | 1.4 | 534 |  |  |  |  | 
20 | O=C(/C=C/c1ccccc1)Nc1nc2ccc([N+](=O)[O-])cc2s1 | 3.31 | 485 | 1.3 | 633 |  |  |  |  | 
21 | COc1ccc(C2CC(Nc3nc4ccccc4s3)=NN2C(C)=O)cc1 (configuration not stated) | 3.65 | 226 | 1.63 | 369 |  |  |  |  | 
22 | O=C(/C=C/c1ccccc1)Nc1nc2ccc(Cl)cc2s1 | 3.37 | 425 | 1.34 | 570 |  |  |  |  | 
23 | Cc1ccc2nc(NC(=O)/C=C/c3ccc(Cl)cc3)sc2c1 | 3.82 | 152 | 2.67 | 408 |  |  |  |  | 

Row | SMILES | pED50 (Mus musculus [1]) | ED50 (Mus musculus [1]) [µmol/kg] | PI (Mus musculus [2]) | TD50 at 1 min [3] [µmol/kg] | ED50 (Mus musculus [4]) [µmol/kg] | Activity (Mus musculus [5]) [%] | Activity (Rattus norvegicus [6]) [s] | Activity (Rattus norvegicus [7]) [s] | Activity (Rattus norvegicus [8]) [s]
24 | CC(=O)N1N=C(Nc2nc3ccc([N+](=O)[O-])cc3s2)CC1c1ccc(Cl)cc1 (configuration not stated) | 3.88 | 132 | 2.48 | 328 | 138 |  |  |  | 
25 | O=C(/C=C/c1ccc(O)cc1)Nc1nc2ccc([N+](=O)[O-])cc2s1 | 3.42 | 382 | 1.57 | 602 |  |  |  |  | 
26 | CC(=O)N1N=C(Nc2nc3ccc(Cl)cc3s2)CC1c1ccc(Cl)cc1 (configuration not stated) | 4.1 | 79.5 | 4.35 | 345 | 81.5 | 31.66 |  | 134 | 
27 | COc1ccc(C2CC(Nc3nc4ccccc4s3)=NN2C(C)=O)cc1O (configuration not stated) | 3.59 | 259 | 1.47 | 382 |  |  |  |  | 
28 | O=C(/C=C/c1ccco1)Nc1nc2ccccc2s1 | 3.11 | 781 | 1.15 | 898 |  |  |  |  | 
29 | Cc1ccc2nc(NC(=O)/C=C/c3ccc(O)cc3)sc2c1 | 3.57 | 271 | 1.42 | 387 |  |  |  |  | 
30 | O=C(/C=C/c1ccc(Cl)cc1)Nc1nc2ccccc2s1 | 3.44 | 367 | 1.1 | 402 |  |  |  |  | 
31 | COc1ccc(C2CC(Nc3nc4ccc(Cl)cc4s3)=NN2C(C)=O)cc1 (configuration not stated) | 4.03 | 93.3 | 2.01 | 187 | 97.3 | 35.91 |  |  | 88
32 | CC(=O)N1N=C(Nc2nc3ccc([N+](=O)[O-])cc3s2)CC1c1ccco1 (configuration not stated) | 3.56 | 274 | 1.29 | 355 |  |  |  |  | 
33 | O=C(/C=C/c1ccccc1)Nc1nc2ccccc2s1 | 3.19 | 646 | 1.28 | 832 |  |  |  |  | 
34 | COc1ccc(/C=C/C(=O)Nc2nc3ccc(Cl)cc3s2)cc1 | 3.59 | 259 | 1.79 | 465 |  |  |  |  | 
35 | COc1ccc(/C=C/C(=O)Nc2nc3ccccc3s2)cc1O | 3.31 | 495 | 1.12 | 556 |  |  |  |  | 
36 | COc1ccc(/C=C/C(=O)Nc2nc3ccc([N+](=O)[O-])cc3s2)cc1 | 3.5 | 315 | 1.47 | 466 |  |  |  |  | 
37 | CC(=O)N1N=C(Nc2nc3ccccc3s2)CC1c1ccccc1 (configuration not stated) | 3.5 | 315 | 1.57 | 498 |  |  |  |  | 
38 | CC(=O)N1N=C(Nc2nc3ccc(Cl)cc3s2)CC1c1ccco1 (configuration not stated) | 3.67 | 212 | 1.82 | 387 |  |  |  |  | 
39 | O=C(/C=C/c1ccco1)Nc1nc2ccc([N+](=O)[O-])cc2s1 | 3.22 | 597 | 1.39 | 834 |  |  |  |  | 
40 | COc1ccc(/C=C/C(=O)Nc2nc3ccc([N+](=O)[O-])cc3s2)cc1O | 3.43 | 372 | 2.13 | 793 |  |  |  |  | 
41 | CC(=O)N1N=C(Nc2nc3ccc(Cl)cc3s2)CC1c1ccc(O)cc1 (configuration not stated) | 3.97 | 106 | 1.97 | 210 | 107 |  |  |  | 
42 | COc1ccc(/C=C/C(=O)Nc2nc3ccc(C)cc3s2)cc1 | 3.68 | 209 | 2.24 | 468 |  |  |  |  | 
43 | CC(=O)N1N=C(Nc2nc3ccccc3s2)CC1c1ccco1 (configuration not stated) | 3.42 | 382 | 1.41 | 538 |  |  |  |  | 
44 | CC(=O)N1N=C(Nc2nc3ccc([N+](=O)[O-])cc3s2)CC1c1ccccc1 (configuration not stated) | 3.67 | 216 | 1.65 | 357 |  |  |  |  | 
45 | O=C1NC(=O)C(c2ccccc2)(c2ccccc2)N1 [PHENYTOIN] |  | 13.8 | 8.01 | 110 |  |  |  |  | 
